According to ChEMBL document CHEMBL3351368, “Biphenyl-4-carboxylic acid [2-(1H-indol-3-yl)-ethyl]-methylamide (CA224), a nonplanar analogue of fascaplysin, inhibits Cdk4 and tubulin polymerization: evaluation of in vitro and in vivo anticancer activity” (J Med Chem, 2014):
Converted amounts (≈) assume the structure as drawn. The source made the active and inactive calls.

How the values were obtained:
Mus musculus [1] = assay: Toxicity in human NCI-H460 cells xenografted in SCID mouse at 100 mg/kg, ip relative to untreated control; format: organism-based; set-up: dose 100 mg/kg, route intraperitoneal; settings: in vivo
How it was run: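 SCID female mice, 15-24 g, 6-8 weeks old, received 5.3 × 10^6 NCI-H460 cells subcutaneously on the dorsal side. Randomized at 4-6 mm tumors (about 6 days) into groups of 6 or 7, then dosed intraperitoneally for 9 consecutive days. Body weight recorded daily as percent of the start-of-treatment weight; >10% drop counted significant, >20% highly significant.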

NCI-H1299 [2] = assay: Cell cycle arrest in human NCI-H1299 cells assessed as accumulation of cells at G2/M phase at IC50 concentration after 24 hrs by flow cytometry (reference value: 18%); format: functional
A549 [3] = assay: Increase in p27 level in p53+, pRb+ human A549 cells at IC50 concentration after 24 hrs by Western blot analysis
LS174T [4] = assay: Increase in p27 level in p53+, pRb+ human LS 174T cells at IC50 concentration after 24 hrs by Western blot analysis
[5] = biological target: Protein kinase C alpha type (Homo sapiens) (UniProt P17252); assay: Inhibition of human PKCalpha assessed as enzyme activity at 10 uM
[6] = Growth inhibition of mouse BNL-SVA.8 cells after 48 hrs by MTT assay; format: functional
How it was run: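 MTT cell proliferation assay. IC50 (µM) was defined as the concentration giving 50% inhibition of cell growth.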

[7] = Solubility in water; format: physicochemical
CYP2C19 = CYP2C19 (Homo sapiens, UniProt P33261); assay: Inhibition of human recombinant CYP2C19 at 10 uM; format: ADME
MiaPaCa [8] = assay: Effect on p21 level in p53His273 mutant, pRb+ human MiaPaCa cells at IC50 concentration after 48 hrs by Western blot analysis; format: functional
LS174T [9] = assay: Induction of p21 level in p53+, pRb+ human LS 174T cells at IC50 concentration after 24 hrs by Western blot analysis
[10] = biological target: Serine/threonine-protein kinase PLK3 (Homo sapiens) (UniProt Q9H4B4); assay: Inhibition of human Plk3 assessed as enzyme activity at 10 uM
A549 [11] = assay: Reduction Cdk1 level in p53+, pRb+ human A549 cells at IC50 concentration after 24 hrs by Western blot analysis
NCI-H358 [12] = assay: Induction of apoptosis in p53 null, […] human NCI-H358 cells assessed as fragmented nuclei/distrupted cell membrane at 1 to 10 uM by DAPI staining-based flow cytometry; settings: TDE = time-dependent effect
[13] = AUC (0 to t) in BALB/c mouse at 10 mg/kg, po; format: ADME, organism-based; set-up: dose 10 mg/kg, route oral; settings: plasma
How it was run: (§1)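 BALB/c mice given a single dose of 1.0 mg/kg IV or 10 mg/kg orally; plasma concentration followed over time and pharmacokinetic parameters derived from the time-concentration profile.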

MiaPaCa [14] = assay: Induction in Cdk1 level in p53His273 mutant, pRb+ human MiaPaCa cells at IC50 concentration after 48 hrs by Western blot analysis; format: functional
[15] = Terminal half life in BALB/c mouse at 1 mg/kg, iv; format: ADME, organism-based; set-up: dose 1 mg/kg, route intravenous; settings: in vivo, read-out: beta t1/2 (converted); how it was run: as §1
Mus musculus [16] = assay: Toxicity in human HCT116 cells xenografted in SCID mouse assessed as change in body weight at 100 mg/kg, ip relative to untreated control; format: organism-based, HCT-116; set-up: dose 100 mg/kg, route intraperitoneal; settings: in vivo
How it was run: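 SCID male mice, 18-25 g, 6-8 weeks old, received 6.6 × 10^6 HCT-116 cells subcutaneously on the dorsal side. Randomized into groups of 7 at 4-6 mm tumors (about 5 days), then dosed intraperitoneally for 9 consecutive days. Tumor size recorded every 2-5 days, weight = L×W²×0.5; %GI = 100 − %T/C. Body weight taken daily relative to start; Student t-test.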

[17] = biological target: Epidermal growth factor receptor (Homo sapiens) (UniProt P00533); assay: Inhibition of human EGFR assessed as enzyme activity at 10 uM
A549 [18] = assay: Induction of apoptosis in p53+, pRb+ human A549 cells assessed as fragmented nuclei/distrupted cell membrane after 24 hrs by DAPI staining-based flow cytometry; format: functional
NCI-H358 [19] = assay: Induction of apoptosis in p53 null, […] human NCI-H358 cells assessed as fragmented nuclei/distrupted cell membrane after 24 hrs by DAPI staining-based flow cytometry
[20] = Cmax in BALB/c mouse at 1 mg/kg, iv; format: ADME, organism-based; set-up: dose 1 mg/kg, route intravenous; settings: in vivo; how it was run: as §1
LS174T [21] = assay: Reduction cyclin B1 level in p53+, pRb+ human LS 174T cells at IC50 concentration after 24 hrs by Western blot analysis
Tubulin (Homo sapiens) = Tubulin (Homo sapiens) (UniProt P68371+Q9H4B7+P0DPH7+P68366+Q13509+Q71U36+P04350+Q3ZCM7+P07437+P68363+Q9BQE3+Q6PEY2+Q13885+Q9BVA1+Q9BUF5); assay: Inhibition of tubulin (unknown origin) polymerization assessed as decrease in Vmax measured by spectrophotometry; format: protein-complex assay
How it was run: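 Purified tubulin polymerisation followed as absorbance increase over about 4000 s. Vmax (mOD/min) is taken as the read-out, with final polymer mass also noted. Compound is tested at 2.5, 5, 10 and 25 µM alongside untreated control, paclitaxel 10 µM (enhancer) and nocodazole 10 µM (inhibitor). Curves are the average of three independent experiments.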

NCI-H1299 [22] = assay: Induction of apoptosis in p53 null, pRb+ human NCI-H1299 cells assessed as fragmented nuclei/distrupted cell membrane after 24 hrs by DAPI staining-based flow cytometry
[23] = Efflux ratio of permeability across basolateral to apical side over apical to basolateral side in human Caco2 cells; format: ADME, cell-based; settings: Caco-2
[24] = Cell cycle arrest in mouse BNL-SVA.8 cells assessed as accumulation of cells at G2/M phase at IC50 concentration after 48 hrs by flow cytometry (reference value: 13%); format: functional
How it was run: (§2)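 Normal (BNL CL2) and SV40 large T-antigen transformed (BNL SV A.8) mouse embryonic hepatic cells were treated at IC50 or IC70 concentration for 48 h. Analysis was by FACS, with apoptosis taken as % cells in the sub-G1 peak. Untreated cells served as control.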

BNL-CL2 = assay: Cell cycle arrest in mouse BNL-CL2 cells assessed as accumulation of cells at G2/M phase at IC70 concentration after 48 hrs by flow cytometry; format: functional, cell-based; how it was run: as §2
[25] = biological target: Insulin-like growth factor 1 receptor (Homo sapiens) (UniProt P08069); assay: Inhibition of human IGF-1R assessed as enzyme activity at 10 uM
[26] = AUC (0 to infinity) in BALB/c mouse at 1 mg/kg, iv; format: ADME, organism-based; set-up: time infinity, dose 1 mg/kg, route intravenous; settings: plasma; how it was run: as §1
[27] = Cell cycle arrest in mouse BNL-SVA.8 cells assessed as accumulation of cells at subG1 phase at IC70 concentration after 48 hrs by flow cytometry; format: functional; how it was run: as §2

Chain of Insulin-like growth factor 1 receptor (Homo sapiens) (P08069 31-736 limits assumed): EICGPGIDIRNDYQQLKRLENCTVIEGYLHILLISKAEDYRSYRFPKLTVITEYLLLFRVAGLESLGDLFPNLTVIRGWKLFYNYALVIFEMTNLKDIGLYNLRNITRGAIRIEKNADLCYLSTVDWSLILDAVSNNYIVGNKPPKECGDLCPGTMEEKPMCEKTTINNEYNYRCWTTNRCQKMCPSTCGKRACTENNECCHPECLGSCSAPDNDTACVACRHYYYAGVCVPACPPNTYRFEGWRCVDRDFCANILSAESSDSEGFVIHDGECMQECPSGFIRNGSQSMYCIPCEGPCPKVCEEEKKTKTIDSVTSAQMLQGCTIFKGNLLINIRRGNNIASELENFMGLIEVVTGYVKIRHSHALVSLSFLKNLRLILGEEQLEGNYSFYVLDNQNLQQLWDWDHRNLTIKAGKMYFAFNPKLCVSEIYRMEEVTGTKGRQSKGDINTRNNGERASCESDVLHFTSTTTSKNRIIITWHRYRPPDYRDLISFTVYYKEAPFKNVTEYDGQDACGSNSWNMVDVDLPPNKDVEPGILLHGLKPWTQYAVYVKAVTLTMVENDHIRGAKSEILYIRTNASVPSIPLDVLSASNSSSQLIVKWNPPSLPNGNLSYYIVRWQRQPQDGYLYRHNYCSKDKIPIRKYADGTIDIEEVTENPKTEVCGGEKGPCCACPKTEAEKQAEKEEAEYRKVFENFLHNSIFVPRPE
Chain of Insulin-like growth factor 1 receptor (Homo sapiens) (P08069 741-1367 limits assumed): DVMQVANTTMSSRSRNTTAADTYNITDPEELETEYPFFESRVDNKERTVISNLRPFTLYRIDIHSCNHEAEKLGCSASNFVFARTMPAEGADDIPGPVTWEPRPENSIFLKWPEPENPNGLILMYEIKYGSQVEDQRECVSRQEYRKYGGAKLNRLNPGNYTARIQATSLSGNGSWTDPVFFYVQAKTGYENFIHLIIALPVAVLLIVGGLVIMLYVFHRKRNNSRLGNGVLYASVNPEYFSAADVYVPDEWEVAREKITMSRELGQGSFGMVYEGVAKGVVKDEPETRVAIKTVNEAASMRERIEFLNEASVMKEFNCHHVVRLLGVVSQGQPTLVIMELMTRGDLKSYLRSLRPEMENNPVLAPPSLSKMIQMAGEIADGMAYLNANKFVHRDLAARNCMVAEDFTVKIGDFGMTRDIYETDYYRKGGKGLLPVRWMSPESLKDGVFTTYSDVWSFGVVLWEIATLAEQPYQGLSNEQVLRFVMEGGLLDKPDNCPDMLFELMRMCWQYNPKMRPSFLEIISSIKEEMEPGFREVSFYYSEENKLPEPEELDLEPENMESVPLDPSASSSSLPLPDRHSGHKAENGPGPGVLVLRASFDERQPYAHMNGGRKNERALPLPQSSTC
Chain of CYP2C19 (P33261 whole entry): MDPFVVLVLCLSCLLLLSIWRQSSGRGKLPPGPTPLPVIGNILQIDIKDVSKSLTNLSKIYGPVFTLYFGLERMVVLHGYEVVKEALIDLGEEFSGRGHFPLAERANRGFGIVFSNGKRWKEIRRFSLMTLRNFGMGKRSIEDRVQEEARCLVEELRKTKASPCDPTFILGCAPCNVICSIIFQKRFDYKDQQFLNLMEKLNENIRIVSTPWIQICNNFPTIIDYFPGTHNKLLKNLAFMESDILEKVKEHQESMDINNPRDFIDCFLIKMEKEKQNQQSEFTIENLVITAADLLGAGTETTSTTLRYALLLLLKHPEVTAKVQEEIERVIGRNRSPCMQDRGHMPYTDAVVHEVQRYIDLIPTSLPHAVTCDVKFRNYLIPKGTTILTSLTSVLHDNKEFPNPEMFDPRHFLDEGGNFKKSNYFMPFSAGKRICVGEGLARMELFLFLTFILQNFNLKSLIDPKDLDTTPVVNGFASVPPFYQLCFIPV
Chain of Serine/threonine-protein kinase PLK3 (Homo sapiens) (Q9H4B4 whole entry, looked up): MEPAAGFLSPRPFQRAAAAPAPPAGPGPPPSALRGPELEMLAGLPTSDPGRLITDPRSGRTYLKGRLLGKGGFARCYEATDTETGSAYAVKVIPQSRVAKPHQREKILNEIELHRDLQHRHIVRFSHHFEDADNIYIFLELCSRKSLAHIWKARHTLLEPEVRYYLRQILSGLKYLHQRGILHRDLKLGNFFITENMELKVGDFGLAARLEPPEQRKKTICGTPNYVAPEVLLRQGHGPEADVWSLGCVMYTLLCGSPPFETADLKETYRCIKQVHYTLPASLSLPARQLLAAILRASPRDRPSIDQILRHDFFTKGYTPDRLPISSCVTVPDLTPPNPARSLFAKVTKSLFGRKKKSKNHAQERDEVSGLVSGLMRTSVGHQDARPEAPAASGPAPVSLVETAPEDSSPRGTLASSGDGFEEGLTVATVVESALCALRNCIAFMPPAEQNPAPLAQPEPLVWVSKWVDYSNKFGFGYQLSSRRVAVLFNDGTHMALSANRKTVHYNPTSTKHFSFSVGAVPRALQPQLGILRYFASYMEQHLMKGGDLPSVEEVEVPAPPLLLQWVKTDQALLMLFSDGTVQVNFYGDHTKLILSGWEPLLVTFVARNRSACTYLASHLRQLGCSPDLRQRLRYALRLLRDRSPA
Chain of Epidermal growth factor receptor (Homo sapiens) (P00533 whole entry, the tested form may be a part): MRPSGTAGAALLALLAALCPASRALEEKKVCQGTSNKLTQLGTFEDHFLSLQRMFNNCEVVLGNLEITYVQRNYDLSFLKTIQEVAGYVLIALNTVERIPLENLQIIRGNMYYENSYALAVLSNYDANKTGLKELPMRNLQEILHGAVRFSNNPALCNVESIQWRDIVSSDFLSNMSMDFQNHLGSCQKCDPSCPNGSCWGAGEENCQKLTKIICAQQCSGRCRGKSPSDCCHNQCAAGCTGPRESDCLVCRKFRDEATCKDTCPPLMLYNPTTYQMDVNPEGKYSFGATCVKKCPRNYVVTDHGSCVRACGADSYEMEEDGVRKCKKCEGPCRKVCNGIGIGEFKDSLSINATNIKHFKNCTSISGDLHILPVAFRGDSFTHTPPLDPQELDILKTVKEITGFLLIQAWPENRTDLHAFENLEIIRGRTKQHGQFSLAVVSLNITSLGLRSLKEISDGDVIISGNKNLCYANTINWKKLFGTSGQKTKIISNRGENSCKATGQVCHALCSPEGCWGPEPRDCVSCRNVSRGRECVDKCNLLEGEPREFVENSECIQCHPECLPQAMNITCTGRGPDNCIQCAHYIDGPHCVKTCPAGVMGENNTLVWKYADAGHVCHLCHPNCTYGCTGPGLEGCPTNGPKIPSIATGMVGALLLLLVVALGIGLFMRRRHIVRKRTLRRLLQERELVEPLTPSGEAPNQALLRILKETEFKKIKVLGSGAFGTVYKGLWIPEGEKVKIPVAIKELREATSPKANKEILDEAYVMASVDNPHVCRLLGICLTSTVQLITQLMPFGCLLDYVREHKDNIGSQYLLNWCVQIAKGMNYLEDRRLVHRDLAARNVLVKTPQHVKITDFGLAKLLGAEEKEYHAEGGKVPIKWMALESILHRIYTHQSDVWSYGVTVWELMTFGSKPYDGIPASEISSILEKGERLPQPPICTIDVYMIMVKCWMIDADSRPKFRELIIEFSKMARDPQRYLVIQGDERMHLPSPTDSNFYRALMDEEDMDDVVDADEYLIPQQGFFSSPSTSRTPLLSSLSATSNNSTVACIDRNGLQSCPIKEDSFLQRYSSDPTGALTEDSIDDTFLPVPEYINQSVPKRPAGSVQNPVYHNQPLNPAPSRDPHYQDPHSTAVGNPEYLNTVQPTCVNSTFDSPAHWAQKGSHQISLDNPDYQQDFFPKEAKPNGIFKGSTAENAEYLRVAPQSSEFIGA

CN(CCc1c[nH]c2ccccc12)C(=O)c1ccc(-c2ccccc2)cc1
Activity (Mus musculus [1]): Non-toxic
Activity (NCI-H1299 [2]): 71%
Activity (A549 [3]): Active
Activity (LS174T [4]): Active
inhibition [5]: inactive
IC50 [6]: 3.8 µM
solubility [7]: 80 µg/mL (≈ 226 µM)
inhibition at 10 µM (CYP2C19): 19%
Activity (MiaPaCa [8]): inactive
Activity (LS174T [9]): Active
inhibition [10]: inactive
inhibition (A549 [11]): Active
Activity (NCI-H358 [12]): tde
AUC(0-t) [13]: 172 ng·h/mL
Activity (MiaPaCa [14]): Active
half-life [15]: 19.8 min
Activity (Mus musculus [16]): <= 10%
inhibition [17]: inactive
Activity (A549 [18]): Dose-dependent effect
Activity (NCI-H358 [19]): Dose-dependent effect
Cmax [20]: 371 ng/mL
inhibition (LS174T [21]): Active
inhibition (Tubulin (Homo sapiens)): Dose-dependent effect
Activity (NCI-H1299 [22]): Dose-dependent effect
efflux ratio [23]: 1.1
Activity [24]: 14%
Activity (BNL-CL2): Active
inhibition [25]: inactive
AUC(0-inf) [26]: 189 ng·h/mL
Activity [27]: 44%
